What is called Inhibition is the percentage by which the read-out fell short of the control.

The results in this text go back to ChEMBL document CHEMBL1125672, “2-acetylpyridine thiosemicarbazones. 13. Derivatives with antifilarial activity” (1991).

Test [1] concerns Onchocerca gutturosa. Description: Mean motility score for treated Onchocerca gutturosa involving LLCMK2 feeder cells at a concentration of 3.1*10e-6 M at 1.5 h. Type of test: functional. Summed up: (§1)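 Single male O. gutturosa worms (obtained following abattoir slaughter) per well in Eagle's MEM with 10% heat-inactivated fetal calf serum, penicillin, streptomycin, amphotericin B and bicarbonate, over LLCMK2 feeder cells, 5% CO2 in air. Drug dissolved in DMSO; controls received matched DMSO ≤0.016%. Motility scored 0 (immotile) to 10 (maximum control activity) every 30 min to 4.5 h, then days 1, 2, 3, 4, 7.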

Another test relates to Brugia pahangi. Description: anti-filarial Activity was measured against Brugia pahangi in jirds at 12.5 mg/kg/day(5 days) dose. Type of test: functional. The procedure, abridged: (§2)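 Jirds with established B. pahangi or A. viteae infections were given drug once daily for 5 days by subcutaneous injection, at the maximum tolerated dose and, where supply allowed, graded lower doses. Tolerance was first checked in noninfected jirds with a single 200 mg/kg oral or subcutaneous dose, watching 72 h for excessive weight loss or death. Macrofilarial suppression was the read-out.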

Test [2] deals with Onchocerca gutturosa. Description: Mean motility score for treated Onchocerca gutturosa involving LLCMK2 feeder cells at a concentration of 5*10e-5 M at 2 h. It is filed as functional. Summed up: as §1
Test [3] concerns Acanthocheilonema viteae. Description: anti-filarial Activity was measured against Acanthocheilonema viteae in jirds at 25 mg/kg/day(5 days) dose. Type of test: functional. The procedure, abridged: as §2
Test [4] relates to Onchocerca volvulus. Description: Mean motility score for treated Onchocerca volvulus excluding LLCMK2 feeder cells at a concentration of 5*10e-5 M at 2 h.
Test [5] relates to Onchocerca gutturosa. Description: Mean motility score for treated Onchocerca gutturosa involving LLCMK2 feeder cells at a concentration of 4.88*10e-8M at 168 h. Type of test: functional. Summed up:
as §1

Test [6] has as its system Onchocerca gutturosa. The experiment in a line: Mean motility score for treated Onchocerca gutturosa involving LLCMK2 feeder cells at a concentration of 1.95*10e-8 M at 96 h. It is filed as functional. The procedure, abridged: (§3)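 One male O. gutturosa per well over LLCMK2 feeder cells in MEM with 10% heat-inactivated FCS, antibiotics and bicarbonate, 5% CO2; compound introduced in DMSO (≤0.016%, equal DMSO in controls). Motility scored 0 (immotile) to 10 (maximal control activity) every 30 min to 4.5 h, then at 1, 2, 3, 4 and 7 days.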

For test [7], the system named is Onchocerca gutturosa. Description: Mean motility score for treated Onchocerca gutturosa involving LLCMK2 feeder cells at a concentration of 1.95*10e-8 M at 1.5 h. Type of test: functional. Summed up: as §3
Test [8] relates to Onchocerca gutturosa. The experiment in a line: Mean motility score for treated Onchocerca gutturosa involving LLCMK2 feeder cells at a concentration of 3.05*10e-9 M at 4 h. Type of test: functional. The procedure, abridged: as §1
Test [9] deals with Onchocerca gutturosa. The experiment in a line: Mean motility score for treated Onchocerca gutturosa involving LLCMK2 feeder cells at a concentration of 5*10e-5 M at 3.5 h. It is filed as functional. The procedure, abridged: as §1
In test [10] the test system is Onchocerca volvulus. Description: Mean motility score for treated Onchocerca volvulus excluding LLCMK2 feeder cells at a concentration of 5*10e-5 M at 0.5 h.
In test [11] the test system is Onchocerca gutturosa. Description: Mean motility score for treated Onchocerca gutturosa involving LLCMK2 feeder cells at a concentration of 1.95*10e-8 M at 4.5 h. It is filed as functional. The procedure, abridged:
as §3

The subject of test [12] is Onchocerca gutturosa. Description: Mean motility score for treated Onchocerca gutturosa involving LLCMK2 feeder cells at a concentration of 1.95*10e-8 M at 3.5 h. The settings on record: in the assay text read “1.95*10e-7 M” for “1.95*10e-8 M”. Type of test: functional. Summed up:
as §3

Test [13] deals with Onchocerca volvulus. The experiment in a line: Mean motility score for treated Onchocerca volvulus excluding LLCMK2 feeder cells at a concentration of 5*10e-5 M at 1.5 h.
Test [14] relates to Onchocerca gutturosa. The experiment in a line: Mean motility score for treated Onchocerca gutturosa involving LLCMK2 feeder cells at a concentration of 3.05*10e-9 M at 72 h. Type of test: functional. Summed up:
as §1

Test [15] relates to Onchocerca gutturosa. The experiment in a line: Mean motility score for treated Onchocerca gutturosa involving LLCMK2 feeder cells at a concentration of 3.05*10e-9 M at 3.5 h. It is filed as functional. The procedure, abridged:
as §1

Test [16] relates to Onchocerca gutturosa. Description: Mean motility score for treated Onchocerca gutturosa involving LLCMK2 feeder cells at a concentration of 3.05*10e-8 M at 1 h. Type of test: functional. Summed up:
as §3

The subject of test [17] is Onchocerca gutturosa. Description: Mean motility score for treated Onchocerca gutturosa involving LLCMK2 feeder cells at a concentration of 3.05*10e-9 M at 4.5 h. Type of test: functional. Summed up:
as §1

Test [18] concerns Onchocerca gutturosa. Description: Mean motility score for treated Onchocerca gutturosa involving LLCMK2 feeder cells at a concentration of 1.95*10e-8 M at 72 h. It is filed as functional. Summed up:
as §3

The subject of test [19] is Onchocerca gutturosa. The experiment in a line: Mean motility score for treated Onchocerca gutturosa involving LLCMK2 feeder cells at a concentration of 4.88*10e-8M at 24 h. Type of test: functional. The procedure, abridged:
as §1

Test [20] deals with Onchocerca gutturosa. The experiment in a line: Mean motility score for treated Onchocerca gutturosa involving LLCMK2 feeder cells at a concentration of 4.88*10e-8M at 2.5 h. It is filed as functional. The procedure, abridged: as §1
Test [21] deals with Onchocerca gutturosa. Description: Mean motility score for treated Onchocerca gutturosa involving LLCMK2 feeder cells at a concentration of 5*10e-5 M at 4 h. Type of test: functional. The procedure, abridged: as §1
The subject of test [22] is Onchocerca volvulus. The experiment in a line: Mean motility score for treated Onchocerca volvulus excluding LLCMK2 feeder cells at a concentration of 3.1*10e-6 M at 1 h.
The subject of test [23] is Onchocerca gutturosa. Description: Mean motility score for treated Onchocerca gutturosa involving LLCMK2 feeder cells at a concentration of 3.1*10e-6 M at 3 h. Type of test: functional. The procedure, abridged: as §1
Test [24] relates to Onchocerca gutturosa. The experiment in a line: Mean motility score for treated Onchocerca gutturosa involving LLCMK2 feeder cells at a concentration of 5*10e-5 M at 24 h. Type of test: functional. Summed up:
as §1

The subject of test [25] is Onchocerca gutturosa. The experiment in a line: Mean motility score for treated Onchocerca gutturosa involving LLCMK2 feeder cells at a concentration of 1.21*10e-8M at 72 h. Type of test: functional. The procedure, abridged:
as §3

The test system of test [26] is Acanthocheilonema viteae. The experiment in a line: anti-filarial Activity was measured against Acanthocheilonema viteae in jirds at 50 mg/kg/day(5 days) dose. It is filed as functional. The procedure, abridged: as §2
Test [27] concerns Onchocerca gutturosa. The experiment in a line: Colorimetric quantification of male Onchocerca gutturosa viability, expressed as % inhibition of formazan formation at 1.21*10e-8M conc. by using tetrazolium Dye MTT assay. Type of test: functional. The procedure, abridged:
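Single intact male O. gutturosa, cultured with LLCMK2 feeder cells in MEM + 10% heat-inactivated FCS (5% CO2), drug added from DMSO (≤0.016% DMSO in controls). MTT read after 168 h: worm in 0.5 mg/mL MTT, 30 min at 36.5 °C, formazan solubilized in DMSO 1 h at room temperature, absorbance 490 nm vs DMSO blank.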
In general terms: Formazan colour is commonly taken as a measure of viable cells.

Test [28] relates to Acanthocheilonema viteae. Description: anti-filarial Activity was measured against Acanthocheilonema viteae in jirds at 100 mg/kg/day(5 days) dose. It is filed as functional. The procedure, abridged:
as §2

Test [29] has as its system Onchocerca gutturosa. Description: Mean motility score for treated Onchocerca gutturosa involving LLCMK2 feeder cells at a concentration of 3.05*10e-9 M at 1.5 h. It is filed as functional. The procedure, abridged:
as §3

In test [30] the test system is Onchocerca gutturosa. Description: Mean motility score for treated Onchocerca gutturosa involving LLCMK2 feeder cells at a concentration of 1.94*10e-7M at 24 h. It is filed as functional. Summed up: as §3
Test [31] deals with Onchocerca gutturosa. Description: Mean motility score for treated Onchocerca gutturosa involving LLCMK2 feeder cells at a concentration of 1.21*10e-8M at 168 h. Type of test: functional. The procedure, abridged:
as §3

For test [32], the system named is Onchocerca gutturosa. The experiment in a line: Mean motility score for treated Onchocerca gutturosa involving LLCMK2 feeder cells at a concentration of 1.94*10e-7M at 168 h(O = IMMOTILE). Type of test: functional. The procedure, abridged: as §3
For test [33], the system named is Onchocerca gutturosa. Description: Mean motility score for treated Onchocerca gutturosa involving LLCMK2 feeder cells at a concentration of 3.05*10e-9 M at 1 h. Type of test: functional. The procedure, abridged: as §3

Regarding `C/C(=N\NC(=S)N1CCCCCC1)c1ccccn1`, the Motility in the test on Onchocerca gutturosa [1] worked out at 9.8; in the test with Onchocerca gutturosa [2] it was 4.8; in the test with Onchocerca volvulus [4], 8; in the test on Onchocerca gutturosa [5] it was 0; in the test on Onchocerca gutturosa [6] it was 0; with Onchocerca gutturosa [7], 9.5. The Motility in the test with Onchocerca gutturosa [8] was 7.8; with Onchocerca gutturosa [9] it was 2.3; in the test on Onchocerca volvulus [10], 8; with Onchocerca gutturosa [11] it was 9.5; in the test with Onchocerca gutturosa [12] it was 10; in the test with Onchocerca volvulus [13] it was 8. In addition, the Motility in the test with Onchocerca gutturosa [14] worked out at 6; with Onchocerca gutturosa [15] it was 8.3; in the test with Onchocerca gutturosa [16], 9; in the test on Onchocerca gutturosa [17], 9.5; in the test on Onchocerca gutturosa [18], 1; with Onchocerca gutturosa [19], 4. Besides, the Motility amounted to 8.3 in the test on Onchocerca gutturosa [20]; 1.5 in the test on Onchocerca gutturosa [21]; 6.6 with Onchocerca volvulus [22]; 9.3 in the test with Onchocerca gutturosa [23]; 0 in the test with Onchocerca gutturosa [24]. The Suppression in the test on Brugia pahangi and in the test on Acanthocheilonema viteae [3] was 100% in each case.
For the molecule `C/C(=N\NC(S)=Nc1ccccc1N)c1ccccn1`, the Motility in the test on Onchocerca gutturosa [25] is 6.8; with Onchocerca gutturosa [2] it was 8.5; in the test on Onchocerca volvulus [4] it was 6; in the test with Onchocerca gutturosa [8] it was 5.8; in the test with Onchocerca gutturosa [9] it was 9.5; in the test with Onchocerca volvulus [10], 5. Besides, the Motility in the test with Onchocerca gutturosa [29] is recorded as 8.3; with Onchocerca gutturosa [30], 8; with Onchocerca gutturosa [31], 1; in the test with Onchocerca volvulus [13], 4.4; in the test with Onchocerca gutturosa [32], 0; with Onchocerca gutturosa [14], 7.5. Moreover, the Motility was found to be 7.3 in the test with Onchocerca gutturosa [15]; 7.5 in the test with Onchocerca gutturosa [17]; 8.8 in the test with Onchocerca gutturosa [33]; 9.5 with Onchocerca gutturosa [21]; 5 in the test on Onchocerca volvulus [22]; 9.5 in the test on Onchocerca gutturosa [24]. For the same molecule, the Suppression is listed as 16% in the test with Brugia pahangi, 100% in the test on Acanthocheilonema viteae [26], 94% with Acanthocheilonema viteae [3] and 100% in the test with Acanthocheilonema viteae [28]. The Inhibition with Onchocerca gutturosa [27] came to 27.9%.
